The values below come from article PMC5696082 (Analytical biochemistry, 2017).

The target in data set [1] is T1, hCE1 (Homo sapiens, UniProt P23141).
T1 sequence (P23141 18-567): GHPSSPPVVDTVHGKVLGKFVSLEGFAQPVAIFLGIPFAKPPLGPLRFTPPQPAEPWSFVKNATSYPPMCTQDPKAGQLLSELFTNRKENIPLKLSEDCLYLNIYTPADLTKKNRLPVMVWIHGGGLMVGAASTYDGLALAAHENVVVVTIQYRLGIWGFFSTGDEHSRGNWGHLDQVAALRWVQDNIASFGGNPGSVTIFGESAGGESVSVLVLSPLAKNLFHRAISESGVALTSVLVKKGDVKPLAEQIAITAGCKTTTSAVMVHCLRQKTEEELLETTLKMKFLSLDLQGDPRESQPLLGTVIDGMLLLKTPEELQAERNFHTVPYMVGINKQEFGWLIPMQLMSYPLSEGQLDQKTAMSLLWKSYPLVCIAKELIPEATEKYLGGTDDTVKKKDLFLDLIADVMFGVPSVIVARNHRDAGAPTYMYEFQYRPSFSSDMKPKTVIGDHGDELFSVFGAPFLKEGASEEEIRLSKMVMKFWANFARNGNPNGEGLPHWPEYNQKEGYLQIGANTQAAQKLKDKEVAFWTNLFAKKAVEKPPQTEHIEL
In words: Potency of esterase inhibitors, hCE1. Format: biochemical.

Data set [2] addresses T2, hCE3 (Homo sapiens, UniProt Q6UWW8).
T2 sequence (Q6UWW8 27-571): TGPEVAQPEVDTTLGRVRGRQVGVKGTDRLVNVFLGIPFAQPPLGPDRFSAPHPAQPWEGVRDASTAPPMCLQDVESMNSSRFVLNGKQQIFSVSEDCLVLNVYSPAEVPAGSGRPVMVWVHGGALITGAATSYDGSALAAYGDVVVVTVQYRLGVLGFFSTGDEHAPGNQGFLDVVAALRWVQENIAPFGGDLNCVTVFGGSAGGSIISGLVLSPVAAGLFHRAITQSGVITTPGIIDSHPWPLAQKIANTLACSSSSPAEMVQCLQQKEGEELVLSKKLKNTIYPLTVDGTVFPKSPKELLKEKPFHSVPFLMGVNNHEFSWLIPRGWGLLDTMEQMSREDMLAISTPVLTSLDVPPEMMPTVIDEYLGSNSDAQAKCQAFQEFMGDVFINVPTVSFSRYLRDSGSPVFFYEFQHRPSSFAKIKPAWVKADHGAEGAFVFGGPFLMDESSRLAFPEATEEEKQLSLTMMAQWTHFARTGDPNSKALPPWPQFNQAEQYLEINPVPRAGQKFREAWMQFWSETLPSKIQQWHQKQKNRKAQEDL
The data set is described as follows: Potency of esterase inhibitors, hCE3. Format: biochemical.

In data set [3] the target is T3, FAAH (Homo sapiens, UniProt O00519).
T3 sequence (O00519 1-579): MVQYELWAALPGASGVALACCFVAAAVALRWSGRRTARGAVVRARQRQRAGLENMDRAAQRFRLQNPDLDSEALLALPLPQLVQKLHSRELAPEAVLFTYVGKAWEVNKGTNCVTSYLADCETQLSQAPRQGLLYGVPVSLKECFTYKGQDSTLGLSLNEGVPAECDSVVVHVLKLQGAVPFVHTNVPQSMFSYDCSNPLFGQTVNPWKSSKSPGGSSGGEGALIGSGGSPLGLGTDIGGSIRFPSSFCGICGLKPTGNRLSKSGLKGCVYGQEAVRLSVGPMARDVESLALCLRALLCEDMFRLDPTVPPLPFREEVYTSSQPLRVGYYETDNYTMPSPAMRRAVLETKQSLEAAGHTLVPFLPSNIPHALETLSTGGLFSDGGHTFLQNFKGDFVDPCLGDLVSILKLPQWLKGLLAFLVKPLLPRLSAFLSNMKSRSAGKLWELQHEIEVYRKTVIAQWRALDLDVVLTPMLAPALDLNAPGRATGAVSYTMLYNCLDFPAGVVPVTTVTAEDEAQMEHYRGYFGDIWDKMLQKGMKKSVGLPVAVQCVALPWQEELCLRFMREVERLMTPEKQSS
The data set is described as follows: Potency of esterase inhibitors, FAAH. Format: biochemical.

In data set [4] the target is T4, AADAC (Homo sapiens, UniProt P22760).
T4 sequence (P22760 1-399): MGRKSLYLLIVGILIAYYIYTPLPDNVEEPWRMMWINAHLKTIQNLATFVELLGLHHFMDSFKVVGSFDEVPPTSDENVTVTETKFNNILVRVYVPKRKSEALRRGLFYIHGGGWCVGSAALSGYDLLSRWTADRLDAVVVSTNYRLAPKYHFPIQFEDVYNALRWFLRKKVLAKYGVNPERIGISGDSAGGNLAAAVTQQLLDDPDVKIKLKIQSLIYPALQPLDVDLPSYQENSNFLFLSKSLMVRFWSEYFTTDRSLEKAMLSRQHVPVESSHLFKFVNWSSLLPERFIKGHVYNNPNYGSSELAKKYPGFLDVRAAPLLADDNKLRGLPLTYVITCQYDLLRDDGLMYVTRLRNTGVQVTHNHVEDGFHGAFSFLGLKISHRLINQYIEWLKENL
In words: Potency of esterase inhibitors, AADAC. Format: biochemical.

In data set [5] the target is PON1 (Homo sapiens, UniProt P27169). In words: Potency of esterase inhibitors, PON1. Format: biochemical. The gist of the method:
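PON1 used as crude lysate of baculovirus-infected insect cells in PBS. Added to 2-fold serial inhibitor dilutions (top concentration at most 100 µM) and preincubated 5 min. Cyanohydrin ester substrate then added to 50 µM final, DMSO ≤2%, in 100 mM phosphate pH 8, 0.1 mg/mL BSA, 37°C. Fluorescence (ex 330/em 465 nm) read kinetically for 10 min. IC50 from linear regression of log[inhibitor] against % remaining activity; triplicates, single experiment.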

Data set [6] has as its target T2, hCE3. In words: Specific activity of hCE3 towards substrates. Format: biochemical. In outline:
(§1)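 Enzymes expressed in baculovirus-infected High Five cells: hCE1 CHAPS-solubilised from the 100,000 g pellet, then DEAE-purified; hCE2/hCE3 crude soluble fraction; FAAH crude insoluble fraction. Substrate added to 50 µM final in 100 mM sodium phosphate pH 8.0, 0.1 mg/mL BSA, 1% DMSO. Fluorescence read every 30 s for ≥10 min at 37°C. Rates corrected for estimated purity: hCE1 25%, hCE2 4%, hCE3 3.5% (3% in footnotes), FAAH 6.9%. Triplicates.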

Data set [7] has as its target T1, hCE1. In words: Specific activity of hCE1 towards substrates. Format: biochemical. The gist of the method: as §1
The target in data set [8] is T1, hCE1. The data set is described as follows: Limit of detection and quantification for hCE1 using partially purified enzyme. Format: biochemical. The following applies: [S] = 50 µM; for LOD for hCE1: S/N > 3; for LOQ for hCE1: S/N > 9. In outline:
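Partially purified recombinant hCE1, without any matrix, diluted into wells with substrate at 50 µM. Assay run in 100 mM sodium phosphate, pH 8, 0.1 mg/mL BSA, 1% DMSO, at 37°C. S/N taken as mean signal of enzyme wells over the SD of […], quadruplicates in one experiment. LOD set as the lowest level with S/N > 3; LOQ as S/N > 9.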

Data set [9] relates to Kidney S9. In words: Substrate hydrolysis by pooled tissue S9, kidney. Format: biochemical, human. In outline: (§2)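 Commercial pooled human tissue S9 fraction added to substrate at 50 µM final in 100 mM sodium phosphate, pH 8.0, 0.1 mg/mL BSA. Fluorescence monitored every 30 s for at least 10 min at 37°C. Specific activity given as the mean of triplicates in one experiment, or mean ± standard deviation of 3 independent experiments run in triplicate.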

The target of data set [10] is T3, FAAH. The data set is described as follows: Specific activity of FAAH towards substrates. Format: biochemical. The following applies: Table 2; [S] = 50 µM, 37°C, pH 8; estimated 6.9% purity. In outline:
as §1

The test system of data set [11] is Intestine S9. The data set is described as follows: Substrate hydrolysis by pooled tissue S9, intestine. Format: biochemical, human. The gist of the method: as §2
Data set [12] can be described thus: Background hydrolysis of substrates in phosphate buffer. Format: physicochemical. The following applies: phosphate buffer 100 mM, pH 8, 0.1 mg/mL BSA.
The test system of data set [13] is Liver S9. The data set is described as follows: Substrate hydrolysis by pooled tissue S9, liver. Format: biochemical, human. The gist of the method: as §2
Data set [14] concerns Lung S9. In words: Substrate hydrolysis by pooled tissue S9, lung. Format: biochemical, human. In outline: as §2
Data set [15] addresses T5, hCE2 (Homo sapiens, UniProt O00748).
T5 sequence (O00748 27-559): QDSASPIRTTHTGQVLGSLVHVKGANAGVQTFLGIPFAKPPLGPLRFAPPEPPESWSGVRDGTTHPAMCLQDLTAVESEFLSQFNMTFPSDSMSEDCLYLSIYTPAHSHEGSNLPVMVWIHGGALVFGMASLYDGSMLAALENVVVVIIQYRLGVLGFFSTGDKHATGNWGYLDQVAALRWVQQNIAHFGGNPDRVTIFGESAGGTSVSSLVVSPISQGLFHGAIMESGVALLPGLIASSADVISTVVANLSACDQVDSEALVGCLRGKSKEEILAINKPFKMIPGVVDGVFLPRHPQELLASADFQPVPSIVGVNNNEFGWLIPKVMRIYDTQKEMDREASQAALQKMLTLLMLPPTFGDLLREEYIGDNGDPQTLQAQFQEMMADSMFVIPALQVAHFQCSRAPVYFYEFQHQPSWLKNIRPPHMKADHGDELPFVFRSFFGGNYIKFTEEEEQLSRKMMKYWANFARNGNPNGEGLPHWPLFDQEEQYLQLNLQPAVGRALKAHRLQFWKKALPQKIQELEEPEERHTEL
In words: Specific activity of hCE2 towards substrates. Format: biochemical. The gist of the method:
as §1

The target in data set [16] is T5, hCE2. In words: Potency of esterase inhibitors, hCE2. Format: biochemical.
The mark [17] stands for this setting: Kinetic mode (30 s intervals for 30 minutes).

Bounds are passed on as bounds.

By IC50 is commonly meant the concentration at which inhibition is half-maximal.

PON1, sequence (P27169 whole entry, species assumed): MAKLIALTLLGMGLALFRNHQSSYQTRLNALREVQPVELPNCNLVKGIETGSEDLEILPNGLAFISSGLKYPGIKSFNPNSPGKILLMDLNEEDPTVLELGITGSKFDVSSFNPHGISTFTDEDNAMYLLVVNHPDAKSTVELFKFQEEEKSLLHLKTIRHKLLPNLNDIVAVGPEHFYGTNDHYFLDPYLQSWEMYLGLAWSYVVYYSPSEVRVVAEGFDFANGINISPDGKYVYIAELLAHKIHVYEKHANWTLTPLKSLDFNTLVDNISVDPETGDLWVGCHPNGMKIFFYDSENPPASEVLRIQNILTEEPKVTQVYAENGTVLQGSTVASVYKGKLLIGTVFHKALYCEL

Regarding `COc1ccc(C(=O)C(=O)c2ccccc2Cl)cc1OC` [2-chloro-3’,4’- dimethoxybenzil, 2-chloro-3’,4’-dimethoxybenzil], the 50% inhibitory concentration (IC50) was 2.5 µM in [1]; above 100 µM in data set [2]; 7.6 µM in data set [3]; above 100 µM in data set [4]; 25 µM in [5].

Regarding `COc1ccc2cc(C(C#N)OC(C)=O)ccc2c1` (stereo not drawn) [CMNA, cyano(6-methoxynaphthalen-2-yl)methyl acetate], the “hCE3 Specific activity” value in data set [6] (Table 2, [S] = 50 µM, 37°C, pH 8, estimated 3% purity) was 150 pmol/min/µg. Moreover, the “Hydrolysis Specific Activity” value in [6] (Table 6, hCE3) was 150 pmol/min/µg; in [7] (Table 6, hCE1) it was 3,000 pmol/min/µg; in data set [9] it was 15 ± 5 pmol/min/µg; in data set [11], 74 ± 3 pmol/min/µg; in data set [13], 180 ± 30 pmol/min/µg; in data set [14], 13 ± 1 pmol/min/µg. Besides, in data set [15] (Table 6, hCE2), the “Hydrolysis Specific Activity” value was 11,000 pmol/min/µg. Besides, the “hCE1 Specific activity” value in [7] (Table 2, [S] = 50 µM, 37°C, pH 8, estimated 25% purity) is 3000 pmol/min/µg. For the same compound, the “LOD for hCE1” value is listed as 0.98 ng in data set [8] (Endpoint mode 1 hour), 3.9 ng in [8] (Endpoint mode 4 hours), 0.06 ng in data set [8] (Endpoint mode 24 hours) and 2.0 ng in data set [8] (setting [17]). Further, the “LOQ for hCE1” value in [8] (Endpoint mode 1 hour) is on record as 7.8 ng; in data set [8] (setting [17]), 3.9 ng. For the same compound, the “FAAH Specific activity” value in data set [10] was 13 pmol/min/µg. Also, the “Rate of background hydrolysis” value in data set [12] was 20 pmol/min. Further, in [15] (Table 2, [S] = 50 µM, 37°C, pH 8, estimated 4% purity), the “hCE2 Specific activity” value was 11000 pmol/min/µg.

As for `NC(Cc1cc(I)c(Oc2cc(I)c(O)c(I)c2)c(I)c1)C(=O)O` (stereo not drawn) [Thyroxine], the IC50 in data set [1] is 1.5 µM; in [2], 23 µM; in [3], above 100 µM; in data set [16], 16 µM; in data set [4], 0.73 µM; in data set [5] it was 2.1 µM. The “Selectivity hCE2/hCE1” value in data set [16] (from IC50 values) came out at 0.094.
